Measurements collected from several papers.
Lines come from different studies, so protocols differ.
Read-out: microbial growth

`CCCCCCCCCCCN1CCNCC1` has an MIC of 7.8 µg/mL (Lodderomyces parapsilosis; broth dilution; ATCC22019; 48 h).
For `C=CCn1c(-c2ccc(OC)c(OC)c2)nc2ccccc21`, the MIC was 512 µg/mL (Aspergillus niger; ATCC16404).
For `CCCCCCCCCCCCCCN1CCOCC1`, the MIC was greater than 31.3 µg/mL (Lodderomyces parapsilosis; broth dilution; ATCC22019; 48 h).
`Cc1ccc2nc(-c3ccccc3O)[nH]c2c1` has an MIC of 512 µg/mL (Aspergillus niger; ATCC16404).
The MIC of `CCCCCCCCN1CCNCC1` is reported as greater than 31.3 µg/mL (Lodderomyces parapsilosis; broth dilution; ATCC22019; 48 h).
For `Cc1ccc(C)n1-c1ccc(-c2nnc(-c3cccc([N+](=O)[O-])c3)[nH]2)cc1`, the MIC was 31.2 µg/mL (Aspergillus niger; broth dilution; ATCC6275).
`CCCCCCCCCCCCN1CCNCC1` gave an MIC of 1.95 µg/mL (Lodderomyces parapsilosis; ATCC22019).
`O=C(c1cc(O)c(O)c(O)c1)c1cc2ccccc2o1` gave an MIC of 16 µg/mL (Lodderomyces parapsilosis; broth dilution).
The MIC of `CN1CCNCC1` is reported as greater than 31.3 µg/mL (Lodderomyces parapsilosis; broth dilution; ATCC22019; 48 h).
`Cc1ccc(C)n1-c1ccc(-c2nnc(-c3ccccc3Cl)[nH]2)cc1` has an MIC of 8 µg/mL (Aspergillus niger; broth dilution; ATCC6275).
For `CCCCCCCCN1CCN(CC(O)(Cn2cncn2)c2ccc(F)cc2F)CC1` (stereo not drawn), the MIC was 0.03 µg/mL (Lodderomyces parapsilosis; broth dilution; ATCC22019; 48 h).
`C=CCn1c(-c2ccc([N+](=O)[O-])cc2)nc2ccccc21` gave an MIC of 256 µg/mL (Aspergillus niger; ATCC16404).
For `Cc1ccc(C)n1-c1ccc(-c2nnc(-c3ccccc3[N+](=O)[O-])[nH]2)cc1`, the MIC was 31.2 µg/mL (Aspergillus niger; broth dilution; ATCC6275).
The MIC of `CCc1cc(Nc2cc(=O)n(CCCCO)c(=O)[nH]2)ccc1C` is reported as greater than 32 µg/mL (Bacteroides fragilis; agar dilution; 48 h).
The MIC of `CC1=NN(CNc2ccc(O)cc2)C(=O)C1=NNn1c(-c2ccccc2)nc2ccccc2c1=O` is reported as 107 µM (Aspergillus niger; broth dilution).
For `O=[N+]([O-])c1ccc(-c2nc3ccccc3n2Cc2ccccc2)cc1`, the MIC was 64 µg/mL (Aspergillus niger; ATCC16404).
The MIC of `CCCCCCCCCN1CCNCC1` is reported as greater than 31.3 µg/mL (Lodderomyces parapsilosis; broth dilution; ATCC22019; 48 h).
`Cc1ccc2nc(-c3ccc(Cl)cc3)[nH]c2c1` has an MIC of 256 µg/mL (Aspergillus niger; ATCC16404).
For `CCCCCCCCCCN1CCNCC1`, the MIC was 15.6 µg/mL (Lodderomyces parapsilosis; broth dilution; ATCC22019; 48 h).
`Cc1ccc(C)n1-c1ccc(-c2nnco2)cc1` has an MIC of 125 µg/mL (Aspergillus niger; broth dilution; ATCC6275).
`C[C@@H]1[C@H](O)[C@@H](C)/C=C/C=C/C=C/C=C/C=C/C=C/C=C/[C@H](O[C@@H]2O[C@H](C)[C@@H](O)[C@H](N)[C@@H]2O)C[C@@H]2O[C@](O)(C[C@@H](O)C[C@@H](O)[C@H](O)CC[C@@H](O)C[C@@H](O)CC(=O)O[C@H]1C)C[C@H](O)[C@H]2C(=O)O` gave an MIC of 0.5 to 1 µg/mL (Lodderomyces parapsilosis; broth dilution).
`Cc1ccc2nc(-c3ccc([N+](=O)[O-])cc3)[nH]c2c1` has an MIC of 512 µg/mL (Aspergillus niger; ATCC16404).
With `CC1=NN(CNc2ccccc2[N+](=O)[O-])C(=O)C1=NNn1c(-c2ccccc2)nc2ccccc2c1=O` the MIC was 50.4 µM (Aspergillus niger; broth dilution).
`O=[N+]([O-])c1cccc(-c2nc3ccccc3[nH]2)c1` has an MIC of 512 µg/mL (Aspergillus niger; ATCC16404).
`O=c1[nH]c(NCc2ccc(Cl)c(Cl)c2)nc2ncn(CCCCCN3CCOCC3)c12` has an MIC of greater than 32 µg/mL (Bacteroides fragilis; agar dilution; 48 h).
`Cc1ccc2nc(-c3cccc(O)c3)[nH]c2c1` has an MIC of 128 µg/mL (Aspergillus niger; ATCC16404).
`CC1=NN(CNc2ccc(Cl)cc2)C(=O)C1=NNn1c(-c2ccccc2)nc2ccccc2c1=O` gave an MIC of 51.5 µM (Aspergillus niger; broth dilution).
